Compounds with a hit are over-represented: about 2% of the library has one in this group of screens.
SUMO1 PPI mod = SUMO1-SIM interaction modulation. AID 602429. SUMO1 binding to a labelled peptide, TR-FRET, 1 h. actives 0.33% (n = 360,000). inhibition, % at 20 µM. P63165; in the data active = inhibition above about 37%
CSN inh = CSN deneddylation inhibition | Q92905 | Purified CSN, SCF-Nedd8-OG deneddylation, fluorescence polarization | inhibition, % at 12.5 µM | actives 0.38% (n = 360,000);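 active = pattern-corrected inhibition above about 35%, with an unprinted fluorescence ratio check between 0.5 and 1.5, limit read from the data, passing the limit was not always enough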;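 note: 0% = enzyme with substrate and 100% = substrate without enzyme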
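Assay system: purified human Csn5 enzyme expressed in HEK293T cells; measure: % inhibition; also added: SCFSkp2-Nedd8OG substrate at 10 nM final; technique: fluorescence polarization; times: reaction 90 min, room temperature; medium: Tris buffer pH 7.5, NaCl, DTT, Tween-20, trehalose, ovalbumin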
DNMT1 inh = inhibitors of human DNMT1; P26358; DNMT1 molecular beacon, Hinp1I cleavage, fluorescence; inhibition (reported as % activation of signal), % at 10 µM; actives 0.83% (n = 360,000); in the data active = inhibition above about 50%
Scp1 inh = blocks human Scp-1 phosphatase activity. Q9GZU7. Recombinant Scp1, phosphopeptide, malachite green phosphate absorbance. inhibition, % at 20 µM. actives 0.88% (n = 340,000). AID 493091;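 active = inhibition above about 50% at 20 µM, limit read from the data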;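 note: plate controls were DMSO wells with enzyme for no effect and wells lacking enzyme for full effect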
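Test system: SCP-1 catalytic domain; Buffer or medium: Acidic Tris acetate buffer with magnesium and detergent; Also added: Phosphorylated 17-residue peptide substrate; Compound: single 20 µM dose, 1% DMSO; Schedule: enzyme reaction 45 min at room temperature, colour 5 min, stabilisation 30 min; Signal: Phosphate-binding colour reagent, absorbance read at 630 nm.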
LMPTP inh = blocks human LMPTP phosphatase. P24666. recombinant LMPTP-A, OMFP fluorogenic substrate, fluorescence intensity. inhibition, % at 20 µM. actives 0.22% (n = 360,000). AID 651560;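 active = compounds that cut the enzyme signal by at least half of the control window in the single-dose screen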;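 note: plate controls were DMSO wells with enzyme plus substrate for no effect and substrate without enzyme for full effect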
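test system = LMPTP-A | amount = 0.625 nM LMPTP-A final | reagent = fluorogenic phosphatase substrate OMFP at 400 µM final | incubation = 50 min at room temperature | benchmarks = no-enzyme low control, uninhibited high control | medium = Bis-Tris pH 6.0, DTT, detergent | signal = fluorescence intensity of OMFP turnover product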
STEP inh = blocks human striatal-enriched tyrosine phosphatase. actives 0.25% (n = 360,000). P54829. recombinant STEP, OMFP fluorogenic substrate, fluorescence. inhibition, % at 20 µM;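 active = inhibition at 20 µM, scaled per plate between control wells, above about 37%, limit read from the data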;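 note: 0% = DMSO with enzyme and substrate and 100% = substrate only without enzyme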
Target sequence (P54829 whole entry, looked up): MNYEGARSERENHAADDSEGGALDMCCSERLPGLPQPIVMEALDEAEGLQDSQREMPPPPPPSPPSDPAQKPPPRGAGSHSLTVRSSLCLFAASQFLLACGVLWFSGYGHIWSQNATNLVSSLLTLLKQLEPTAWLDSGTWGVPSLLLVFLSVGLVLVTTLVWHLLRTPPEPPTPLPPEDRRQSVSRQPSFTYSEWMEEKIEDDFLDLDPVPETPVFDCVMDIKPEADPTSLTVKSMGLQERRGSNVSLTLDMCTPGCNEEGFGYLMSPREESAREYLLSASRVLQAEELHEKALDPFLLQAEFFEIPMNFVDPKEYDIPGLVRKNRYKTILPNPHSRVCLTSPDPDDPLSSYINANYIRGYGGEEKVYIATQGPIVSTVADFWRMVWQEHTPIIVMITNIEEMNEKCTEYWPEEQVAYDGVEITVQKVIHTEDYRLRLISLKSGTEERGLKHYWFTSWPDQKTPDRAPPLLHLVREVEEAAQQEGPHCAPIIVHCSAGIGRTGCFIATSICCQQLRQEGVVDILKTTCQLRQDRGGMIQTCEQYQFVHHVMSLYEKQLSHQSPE
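Assay system: isolated STEP enzyme / Timing: 20 min at room temperature, dark / Doses: 20 µM, 1% DMSO / Technique: fluorescence intensity, excitation 480 nm, emission 540 nm / Reagent: fluorogenic phosphatase substrate OMFP at 25 µM final / Measure: percent inhibition scaled to no-enzyme and uninhibited-enzyme controls, plate-pattern corrected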
An asterisk follows results filed as active; x = not tested or not shown; ! = a repeat was not active.

SMILES	SUMO1 PPI mod	CSN inh	DNMT1 inh	Scp1 inh	LMPTP inh	STEP inh
Cc1c(N=Nc2c(-c3ccc([N+](=O)[O-])cc3)[nH]n(C(N)=S)c2=O)cccc1[N+](=O)[O-]	22	7	75*	93*	71*	82*
O=C(Nc1ccc(Nc2ccncc2)cc1)c1ccc(Nc2ccnc3ccc([N+](=O)[O-])cc23)cc1	128*	92	-70	0	78*	85*
CCC(C(=O)OCC(=O)Nc1ccc2[nH]c(=O)[nH]c2c1)c1ccccc1 (stereo not drawn)	43*	-3	3	-6	0	-1
O=C(CN1CCN(S(=O)(=O)c2ccc(Cl)cc2)CC1)c1ccc(O)c(O)c1	-1	6	3	7	59*	2
CC1(C(=O)NS(=O)(=O)c2ccccc2C(F)(F)F)CCN1C(=O)CC1CCCC1 (stereo not drawn)	5	3	8	x	-2	3
CC(C)n1c(O)c(N=Nc2ccc(Cl)nn2)c2ccccc21	-19	44*	3	-14	2	1
CNS(=O)(=O)c1cn(CC(=O)NCc2ccc(OC)cc2)cc1S(=O)(=O)NC	2	4	1	-9	-1	-1
O=C(O)c1cc(O)c2c(c1)[C@@H]([C@H]1c3cc(C(=O)O)cc(O)c3C(=O)c3c(O[C@@H]4O[C@H](CO)[C@@H](O)[C@H](O)[C@H]4O)cccc31)c1cccc(OC3O[C@H](CO)[C@@H](O)[C@H](O)[C@H]3O)c1C2=O (stereo partly drawn)	119*	45	98*	92*	92*	98*
CC(C)(C)CN1CCN(CC#Cc2ccccc2)CC1CCO (stereo not drawn)	13	-7	-1	-5	-1	0
O=C(O)c1[nH]c2ccccc2c1C(c1ccccc1)c1c(C(=O)O)[nH]c2ccccc12	7	1	2	-15	1	2
CC1CCN(c2ccc(C(=O)NCc3ccco3)cc2[N+](=O)[O-])CC1	-24	-10	-5	9	1	1
C=CC(=O)Nc1cccc(Oc2ccnc3[nH]ccc23)c1	57*	122*	20	9	19	54*
CCC(=O)c1ccc(OCC(=O)Nc2nc(C)cs2)cc1	2	1	3	-5	0	2
NS(=O)(=O)c1ccc(CCNC(=O)CNC(=O)c2ccc(Oc3ccccc3)cc2)cc1	-1	1	1	-4	2	1
O=C(c1cccc([N+](=O)[O-])c1)c1ccc2[nH]c(=O)[nH]c2c1	34	97*	-6	-6	11	32
CN1C(=O)S/C(=C/c2ccc(OCc3cccc(C(=O)O)c3)cc2)C1=O	-14	2	1	52*	4	2
O=C(NC1CCN(C(=O)Nc2ccc(F)cc2)CC1)c1ccccc1F	-3	-1	-1	-5	1	-2
NC(=O)c1nc[nH]c1C(=O)Nc1cccc(C(F)(F)F)c1	9	0	4	-6	-3	-1
COc1ccc2nc(NC(=O)c3cc(C)oc3C)sc2c1	1	-1	-7	-3	1	0
Cc1noc(C)c1S(=O)(=O)Nc1ccc2c(c1)C(=O)N([C@H](C)CO)C[C@H](C)[C@@H](CN(C)C(=O)NC(C)C)O2	13	-3	12	85*	-3	1
O=C(c1ccc(Br)o1)N1CCN(c2ccc3nnc(-c4ccc(F)cc4)n3n2)CC1	49*	5	-7	6	0	2
CCCCSc1nc2c(cc1C#N)CCC2	-1	4	3	-11	1	-1
Cc1ccc(/C=C2/Sc3ccc(C(=O)NCc4ccccn4)cc3NC2=O)cc1	50*	61*	24	6	19	12
CC(Nc1nc(-c2cccnc2)nc2ccccc12)c1ccc(F)cc1 (stereo not drawn)	1	1	-4	-5	36	0
COc1ccccc1N1CCN(C(c2cc3cc(C)ccc3[nH]c2=O)c2nnnn2C2CCCC2)CC1 (stereo not drawn)	45*	-1	-5	-5	-1	-13
SMILES	SUMO1 PPI mod	CSN inh	DNMT1 inh	Scp1 inh	LMPTP inh	STEP inh
O=C(CS(=O)(=O)c1ccc(Cl)cc1)N1CCN(c2ccccc2)CC1	2	-3	2	x	-1	0
CCCC[C@@H]1CNC(=O)C(=O)N1CCCC	49*	-5	x	x	17	x
CCO/C([O-])=N/c1sn[n+](C)c1C	-3	-4	5	-7	-2	-1
O=C(Nc1ccc2nc(-c3ccco3)c(-c3ccco3)nc2c1)N1CCCCCC1	x	x	x	88*	x	x
CC(C(=O)O)N1C(=O)/C(=C/C=C/c2ccco2)SC1=S (stereo not drawn)	100*	49	83*	79*	78*	99*
CC1Cc2ccccc2N1S(=O)(=O)c1cccs1 (stereo not drawn)	-3	57*	-10	-10	1	-1
CCCCCCC(=O)Nc1nc(C)c(-c2csc(Nc3cc(Cl)ccc3C)n2)s1	87*	6	-28	12	0	2
COc1cccc2c1C(=O)c1c(O)c3c(c(O)c1C2=O)C[C@@](O)(C(=O)CO)C[C@@H]3O[C@H]1C[C@H](N)[C@H](O)[C@H](C)O1	-28	-74	-177	-16	10	-30
CCN1CCN(Cc2ccc(NC(=O)c3ccc(C)c(/C=C/c4cnc(Nc5cc(N6CCNCC6)nc(C)n5)cn4)c3)cc2C(F)(F)F)CC1	87*	57*!	-38	-3	1	-9
COc1ccc(CC(=O)OCC(=O)Nc2ccc3[nH]c(=O)[nH]c3c2)cc1	15	-4	1	-4	-1	2
COc1cccc(N=C2NC(=O)/C(=C/c3cc([N+](=O)[O-])ccc3O)S2)c1	-5	113	3	44	88*	50*
CCN1C[C@@H]2[C@@H]3C(=O)N(Cc4ccccc4)C(=O)[C@@H]3[C@](Cc3ccccc3)(C1=O)N2C(=O)c1ccc(C(F)(F)F)cc1	-3	-7	2	-3	0	2
NC(=O)C1(N2CCCCC2)CCN(C(=S)Nc2cccc(Cl)c2)CC1	25	1	7	-1	-2	-2
COc1ccc(C(=O)Nc2nc3cc4c(cc3s2)OCO4)c(OC)c1	60*	0	-19	-17	1	-1
COc1ccc(-c2cc(=O)oc3cc(OCC(=O)Nc4ccccn4)ccc23)cc1	43*	7	-4	-9	6	0
C#CCNC(=O)c1csc([C@@H]2O[C@H](CO)[C@@H](O)[C@H]2O)n1	3	-8	-1	x	-1	-4
CC(C)(C)OC(=O)NCCCCCNC(=O)c1nc[nH]c1C(=O)N1CCN(C(=O)OC(C)(C)C)CC1	-1	-4	5	-3	-2	0
COc1cccc(NC(=S)N2CCn3cccc3C2c2cccnc2)c1 (stereo not drawn)	-3	-1	-4	2	0	22
Clc1ccccc1-c1nnc(-c2ccc3c(c2)OCO3)o1	-2	13	-1	4	2	3
O=C(NCCCN1CCCC1=O)C1CCN(S(=O)(=O)c2ccc(Cl)cc2)CC1	38*	3	7	-10	-10	-2

Screens from PubChem BioAssay.
